Reference: paper PMC3172994 (Biochemistry, 2011)
Where “and” joins values, the source holds several entries; their conditions need not be identical. Identical values can stand only once. Like-named read-outs stand apart in the source and are kept apart here.

Experiments:
thrombin [1] = conditions: cited from earlier work
thrombin [2] = conditions: cited from earlier work; remark: listed apart in the source
human α-thrombin [3] = molecular target: T1, human α-thrombin (Homo sapiens, UniProt P00734); assay: PABA fluorescence titration of SOS binding to human thrombin; conditions: for ΔG° / ΔFMAX / Kd: pH 7.4, 25 °C; for ΔFMAX: PABA fluorescence λEM 370 nm; for Kd: read-out: KD,OBS
BT (bovine thrombin) = BT (bovine thrombin) (Bos taurus, UniProt P00735); format: biochemical; conditions: not shown
Outline: (§1)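 Purified α-thrombin with the test compound in 20 mM phosphate or Tris, pH 7.4, 150 mM NaCl, 0.1 mM EDTA or CaCl₂, 0.1% PEG 8000. Cuvette format: 5 nM enzyme, 50 μM Spectrozyme TH, room temperature. Plate format: 12.5 nM enzyme, 10 min preincubation at 25 °C. Initial A405 rate taken as activity relative to a no-compound control. A logistic fit gave IC50, Hill slope and maximal inhibition (from Y0, YM).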

[4] = molecular target: HT cleavage of human fibrinogen (Homo sapiens, UniProt P00734); assay: Turbidimetric assay of thrombin cleavage of fibrinogen; format: biochemical; conditions: 0.7 - 1.8 mM SOS, turbidity at 600 nm
human α-thrombin [5] = molecular target: T1, human α-thrombin; format: biochemical
Outline: as §1

[6] = pH 7.4, I = 0.15, 25 °C, Spectrozyme TH

## N=C(N)c1ccc(N)cc1 [PABA, p-aminobenzamidine]
Thrombin [1]
  Kd: 60 to 80 µM

## O=S(=O)(O)OC[C@H]1O[C@@](COS(=O)(=O)O)(O[C@H]2O[C@H](COS(=O)(=O)O)[C@@H](OS(=O)(=O)O)[C@H](OS(=O)(=O)O)[C@H]2OS(=O)(=O)O)[C@@H](OS(=O)(=O)O)[C@@H]1OS(=O)(=O)O [SOS, Sucrose octasulfate]
Thrombin [2]
  inhibition of thrombin hydrolysis of CBS31.39: ≤ 10%
Human α-thrombin [3]
  contribution due to non-ionic forces: 2.4 kcal/mol
Human α-thrombin [3]; 20 mM sodium phosphate, pH 7.4, 50 mM NaCl
  maximal decrease in fluorescence at 370 nm: approximately 5%
Human α-thrombin [3]; 50 mM NaCl
  ΔG°: 7.9 ± 0.1 kcal/mol
  ΔFMAX: −4.8±0.1%
Human α-thrombin [3]; 150 mM NaCl
  ΔG°: 6.4 ± 0.2 kcal/mol
  ΔFMAX: −6.4±0.3%
  Kd: 22 ± 4 µM
Human α-thrombin [3]; 250 mM NaCl
  ΔG°: 5.2 ± 0.2 kcal/mol
  ΔFMAX: −9.2±0.6%
  Kd: 149 ± 25 µM
Human α-thrombin [3]; SOS - HT vs heparin - HT
  non-ionic contribution relative to heparin - HT complex: approximately 12.5 fold
Human α-thrombin [3]; pH 7.4
  slope of logKD,OBS vs log[Na+]: 3.8 ± 0.5
Human α-thrombin [3]; pH 7.4, I 0.15
  contribution of non-ionic forces, share of total binding energy: approximately 35%
Human α-thrombin [3]; pH 7.4, I = 0.15, 25 °C
  ionic binding energy: 4.5 kcal/mol
Human α-thrombin [3]; 50 mM NaCl, I = 0.085
  Kd: ~1.4 µM and 1.4 µM
BT (bovine thrombin)
  maximal inhibition of Spectrozyme TH hydrolysis: 20 ± 2.0%
[4]
  effect on fibrinogen cleavage profile: gradual increase in the lag time of cleavage
Human α-thrombin [5]; HT, from Y0 and YM of equation 3
  maximal inhibition of Spectrozyme TH hydrolysis: 13.5 ± 0.2%
Human α-thrombin [5]; [6]
  Hill slope: 1.5 ± 0.5
  IC50: 4.5 ± 1.1 µM
